{"data": "Results collected from several papers", "read-out": "cell growth or viability"}
{"Compound": "COc1cc(Nc2nccc(-c3cnn4nc(OC)ccc34)n2)cc(C(F)(F)F)c1", "cell line": "KG-1", "test": "ATP luminescence", "IC50 [µM]": 0.86}
{"Compound": "Cn1cc(C(c2cccc(/C=C/C(=O)O)c2)c2cn(C)c3ccccc23)c2ccccc21", "cell line": "KG-1", "setting": "48 h", "IC50 [µM]": "> 20"}
{"Compound": "COCCCOC(=O)[C@]1(C)CC[C@]2(C)CC[C@]3(C)C4=CC=C5C(=CC(=O)C(O)=C5C)[C@]4(C)CC[C@@]3(C)[C@@H]2C1", "cell line": "Bel-7402", "test": "MTT", "setting": "48 h", "IC50 [µM]": 0.81}
{"Compound": "Oc1ccc(C(c2c[nH]c3ccccc23)c2c[nH]c3ccccc23)cc1", "cell line": "KG-1", "setting": "48 h", "IC50 [µM]": "> 20"}
{"Compound": "COc1cc(-c2ncn(/C=C\\C(=O)OC(C)C)n2)cc(C(F)(F)F)c1", "cell line": "KG-1", "setting": "72 h", "IC50 [µM]": 0.165}
{"Compound": "CCn1c2ccccc2c2cc(C3CC(c4cc5cccc(OC)c5oc4=O)=NN3c3ccccc3)ccc21 (stereo not drawn)", "cell line": "NRK-52E", "test": "MTT", "setting": "24 h", "IC50 [µM]": 70.4}
{"Compound": "Cc1cccc2c(C(c3ccc(/C=C/C(=O)O)s3)c3c[nH]c4c(C)cccc34)c[nH]c12", "cell line": "KG-1", "setting": "48 h", "IC50 [µM]": "> 5"}
{"Compound": "COc1cc2c(Oc3ccc(NC(=O)C4(C(=O)Nc5ccc(F)cc5)CC4)cc3F)ccnc2cc1OCCCN1CCOCC1", "cell line": "Rh18", "setting": "72 h", "IC50 [µM]": 0.31}
{"Compound": "CC1=C(O)C(=O)C=C2C1=CC=C1[C@@]2(C)CC[C@@]2(C)[C@@H]3C[C@](C)(C(=O)OCCCCCCCCO)CC[C@]3(C)CC[C@]12C", "cell line": "Bel-7402", "test": "MTT", "setting": "48 h", "IC50 [µM]": 1.16}
{"Compound": "CC(C)[C@H](N)C(=O)N1CCC[C@H]1B(O)O", "cell line": "KG-1", "test": "ATP luminescence", "setting": "48 h", "IC50 [µM]": 0.12}
{"Compound": "CCn1c2ccccc2c2cc(C3CC(c4cc5cccc(OC)c5oc4=O)=NN3c3ccc(C)cc3)ccc21 (stereo not drawn)", "cell line": "NRK-52E", "test": "MTT", "setting": "24 h", "IC50 [µM]": 52}
{"Compound": "CC1=C(O)C(=O)C=C2C1=CC=C1[C@@]2(C)CC[C@@]2(C)[C@@H]3C[C@](C)(C(=O)OCCCn4ccc5ccccc54)CC[C@]3(C)CC[C@]12C", "cell line": "Bel-7402", "test": "MTT", "setting": "48 h", "IC50 [µM]": 5.42}
{"Compound": "FC(F)(F)c1ccc(C(c2c[nH]c3ccccc23)c2c[nH]c3ccccc23)cc1", "cell line": "KG-1", "setting": "48 h", "IC50 [µM]": 15}
{"Compound": "CC1=C(O)C(=O)C=C2C1=CC=C1[C@@]2(C)CC[C@@]2(C)[C@@H]3C[C@](C)(C(=O)OCCCCCCCO)CC[C@]3(C)CC[C@]12C", "cell line": "Bel-7402", "test": "MTT", "setting": "48 h", "IC50 [µM]": 0.74}
{"Compound": "O=C(O)c1ccc(C(c2c[nH]c3ccccc23)c2c[nH]c3ccccc23)cc1", "cell line": "KG-1", "setting": "48 h", "IC50 [µM]": "> 20"}
{"Compound": "CCCON(Cc1ccc(C(=O)NO)cc1)C(=O)Nc1ccc(N(C)C)cc1", "cell line": "MOLM-13", "test": "ATP luminescence", "setting": "72 h", "IC50 [µM]": 7.19}
{"Compound": "CC1=C(O)C(=O)C=C2C1=CC=C1[C@@]2(C)CC[C@@]2(C)[C@@H]3C[C@](C)(C(=O)OCCCBr)CC[C@]3(C)CC[C@]12C", "cell line": "Bel-7402", "test": "MTT", "setting": "48 h", "IC50 [µM]": 0.72}
{"Compound": "CCn1c2ccccc2c2cc(C3CC(c4cc5c(ccc6ccccc65)oc4=O)=NN3c3ccccc3)ccc21 (stereo not drawn)", "cell line": "NRK-52E", "test": "MTT", "setting": "24 h", "IC50 [µM]": 122}
{"Compound": "CC1=C(O)C(=O)C=C2C1=CC=C1[C@@]2(C)CC[C@@]2(C)[C@@H]3C[C@](C)(C(=O)OCCCCCCO)CC[C@]3(C)CC[C@]12C", "cell line": "Bel-7402", "test": "MTT", "setting": "48 h", "IC50 [µM]": 1.22}
{"Compound": "CC(C)C[C@H](NC(=O)[C@H](Cc1ccccc1)NC(=O)c1cnccn1)B(O)O", "cell line": "KG-1", "test": "ATP luminescence", "IC50 [µM]": 0.0048}
{"Compound": "CCn1c2ccccc2c2cc(C3CC(c4cc5c(ccc6ccccc65)oc4=O)=NN3C(N)=O)ccc21 (stereo not drawn)", "cell line": "NRK-52E", "test": "MTT", "setting": "24 h", "IC50 [µM]": 59.1}
{"Compound": "Cn1cc(C(c2ccc(C(=O)O)cc2)c2cn(C)c3ccccc23)c2ccccc21", "cell line": "KG-1", "setting": "48 h", "IC50 [µM]": "> 20"}
{"Compound": "CCn1c2ccccc2c2cc(C3CC(c4cc5c(ccc6ccccc65)oc4=O)=NN3c3cccc(Cl)c3)ccc21 (stereo not drawn)", "cell line": "NRK-52E", "test": "MTT", "setting": "24 h", "IC50 [µM]": 57.1}
{"Compound": "COc1cc(N2CCC(N3CCN(C)CC3)CC2)ccc1Nc1ncc(Cl)c(Nc2ccccc2S(=O)(=O)C(C)C)n1", "cell line": "Rh18", "setting": "72 h", "IC50 [µM]": 0.27}
{"Compound": "CCn1c2ccccc2c2cc(C3CC(c4cc5ccccc5oc4=O)=NN3C(C)=O)ccc21 (stereo not drawn)", "cell line": "NRK-52E", "test": "MTT", "setting": "24 h", "IC50 [µM]": 116}
{"Compound": "Cc1ccc2c(c1)c(C(c1ccc(/C=C/C(=O)O)s1)c1cn(C(C)C)c3ccc(C)cc13)cn2C(C)C", "cell line": "KG-1", "setting": "48 h", "IC50 [µM]": "> 5"}
{"Compound": "CCn1c2ccccc2c2cc(/C=C/C(=O)c3cc4cccc(OC)c4oc3=O)ccc21", "cell line": "NRK-52E", "test": "MTT", "setting": "24 h", "IC50 [µM]": 115}
{"Compound": "CC1=C(O)C(=O)C=C2C1=CC=C1[C@@]2(C)CC[C@@]2(C)[C@@H]3C[C@](C)(C(=O)OCCCCO)CC[C@]3(C)CC[C@]12C", "cell line": "Bel-7402", "test": "MTT", "setting": "48 h", "IC50 [µM]": 0.63}
{"Compound": "Cc1cc(Nc2ncc(Cl)c(Nc3ccccc3S(=O)(=O)C(C)C)n2)c(OC(C)C)cc1C1CCNCC1", "cell line": "Rh18", "setting": "72 h", "IC50 [µM]": 2.34}
{"Compound": "CCn1c2ccccc2c2cc(C3CC(c4cc5ccccc5oc4=O)=NN3c3cccc(Cl)c3)ccc21 (stereo not drawn)", "cell line": "NRK-52E", "test": "MTT", "setting": "24 h", "IC50 [µM]": 41}
